# iPSC survival up: increases survival of single human iPS cells; hiPSC single-cell survival, ATPlite luminescence; 100% = ROCK inhibitor wells, 0% = DMSO; survival enhancement, % at 20 µM; 360,000 tested, 0.044% active; AID 602274; in the data active = survival enhancement above about 18%;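 also: cells exposed to compounds for 16 hours before the ATP read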
# T cruzi repl: T. cruzi replication inhibition; T. cruzi beta-gal in NIH3T3, luminescence, 90 h; inhibition, % (no concentration beside the values); 300,000 tested, 1.4% active; AID 1885;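 active = mean inhibition across valid replicates above about 55%, limit read from the data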;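 also: signal also drops with host cell toxicity which is not excluded here; 0% = plate median of DMSO wells and 100% = zero luminescence signal; higher percent means less beta-gal luminescence so fewer parasites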
#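 Read-out: Parasite load inhibition, % | Test system: Mouse NIH/3T3 fibroblasts infected with β-gal-expressing T. cruzi Tulahuen C4 | Amount: 5,000 cells/well | Medium: DMEM, 2% fetal bovine serum | Signal: GalScreen β-gal luminescence, detergent lysis, 60 min | Timing: 3 h attach, ≥90 h co-culture | Also added: Tulahuen C4 trypomastigotes, 5000/well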
# PG9 Ab binder: binds the HIV-1 gp120 antibody PG9; TR-FRET gp120-PG9 antibody binding; inhibition, % at 6.7 µM; 360,000 tested, 0.43% active; AID 624416; in the data active = inhibition above about 8.5%
# H9c2 TAG inh: triacylglycerol accumulation inhibition | inhibition, % at 12.5 µM | 230,000 tested, 0.66% active | H9c2 cells, Nile Red lipid (TAG) fluorescence; cells loaded with 200 µM oleic acid;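 active = pattern-corrected inhibition of lipid staining of at least 50% with the nuclear-stain viability signal not falling by more than 50%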;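 also: 0% = DMSO wells and 100% = triacsin C control wells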
# NR1D1 modulator: modulates human Rev-erb alpha binding to DNA | P20393 | Rev-erbα–FITC-DNA binding, fluorescence polarization, 90 min | activity, % at 10 µM | 370,000 tested, 0.79% active;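 active = activity above about 14%, limit read from the data; passing the limit was not always enough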;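 also: 0% = DMSO wells with 35 nM protein and 100% = DMSO wells with 750 nM protein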
# Target sequence (P20393 whole entry, looked up): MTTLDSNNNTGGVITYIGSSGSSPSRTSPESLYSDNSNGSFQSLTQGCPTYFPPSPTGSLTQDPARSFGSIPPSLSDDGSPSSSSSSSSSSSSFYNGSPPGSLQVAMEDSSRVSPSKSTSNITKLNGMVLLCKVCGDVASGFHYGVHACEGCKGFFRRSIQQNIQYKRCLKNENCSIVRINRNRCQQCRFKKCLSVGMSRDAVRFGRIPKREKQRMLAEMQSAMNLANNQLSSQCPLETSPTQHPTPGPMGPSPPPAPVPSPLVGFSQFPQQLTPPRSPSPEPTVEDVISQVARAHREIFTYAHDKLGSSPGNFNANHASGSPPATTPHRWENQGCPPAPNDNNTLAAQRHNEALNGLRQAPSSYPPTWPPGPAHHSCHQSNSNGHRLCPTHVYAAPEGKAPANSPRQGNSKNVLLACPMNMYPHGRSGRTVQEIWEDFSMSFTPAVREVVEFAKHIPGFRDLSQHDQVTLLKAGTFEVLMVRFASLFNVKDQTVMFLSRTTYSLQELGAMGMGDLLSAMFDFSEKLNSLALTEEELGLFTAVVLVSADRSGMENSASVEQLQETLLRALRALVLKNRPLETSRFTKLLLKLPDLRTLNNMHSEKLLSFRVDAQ
# beta cell repl: induces beta-cell replication in MIN6 cells. MIN6 cells proliferation, ATPlite luminescence, 48 h; cells starved in 0.2% serum; 100% = growth in 10% serum. proliferation, % at 10 µM. 330,000 tested, 0.29% active. AID 2380;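 active = compounds whose signal lies at least 3.5 SD above the mean of all wells on their plate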;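 also: 0% = DMSO-treated cells in low-serum medium and 100% = 10% serum control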
# Rev-erbA confirm: Rev-erb alpha (human) modulation, hit confirmation. activation, % at 25 µM. Rev-erb alpha FITC-DNA binding, fluorescence polarization, 90 min. AID 1259319. shares compounds with NR1D1 modulator. 3,000 tested, 61% active;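 active = activation at or above a set limit, or at least 3 SD above the negative control mean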;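 also: 0% = 35 nM protein with DMSO and 100% = 750 nM protein high control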
# RORg counter: RORgamma DNA-binding activity, dose-response counter-screen. shares compounds with NR1D1 modulator. purified RORgamma protein-FITC-DNA binding, fluorescence polarization. IC50, µM. 910 tested, 8% active. AID 1259320;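 active = Compounds whose fitted half-maximal concentration for disrupting protein-DNA binding is below 10 micromolar; the record names Rev-erb in its text, so the target is in doubt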
# * = called active by the depositor; i = inactive; . = not tested or not shown. Sampled rows, rich in hits. Any-hit rate of the full collection: about 2.9%.
SMILES,iPSC survival up,T cruzi repl,PG9 Ab binder,H9c2 TAG inh,NR1D1 modulator,beta cell repl,Rev-erbA confirm,others
CNc1nc2c(c(=O)[nH]c(=O)n2C)n1CCCc1ccccc1,0,-8,-2,.,0,-1,.,
Cc1ccc(S(=O)(=O)N2CCN(c3ncnc4scc(-c5ccc(F)cc5)c34)CC2)cc1,0,49,-1,10,24*,-3,6,
COCCn1c(=NC(=O)c2ccc3c(c2)OCCO3)sc2cc(S(N)(=O)=O)ccc21,-1,-3,7,4,29*,3,38*,RORg counter=i
CCn1c(SC(C)C(=O)NCC2CCCO2)nc2scc(-c3ccccc3)c2c1=O (stereo unspecified),0,19,-1,35,1,-2,.,
Cc1ccccc1-c1nc2sc(C)c(C)c2c(=O)o1,0,-6,2,-4,18*,-1,0,
COc1cc(OC)cc(C(=O)N(Cc2ccco2)c2c(N)n(Cc3ccccc3)c(=O)[nH]c2=O)c1,-1,.,-2,7,17*,.,-4,
CCOC(=O)/C(C#N)=C/C=C1\C=Cc2ccccc2N1CC,2,30,-13,6,74*,-2,56*,RORg counter=7.4*
CCn1ccnc1[C@@H]1C[C@H]2CN(Cc3ccccc3OC)C(=O)[C@]23CCCN13,-1,-17,0,-2,25*,1,1,
O=C1CN(c2nc(-c3ccccc3)c3ccccc3n2)c2ccccc2N1,-2,18,1,.,34*,0,15,
COc1ccc2cc(C(=O)COC(=O)COc3ccc4c(C)cc(=O)oc4c3)ccc2c1,-2,1,1,.,85*,0,52*,RORg counter=>40
COc1ccc(/C=C(/C(=O)Nc2ccccc2C(=O)NC(C)C)c2ccccc2)cc1,-1,28,-2,.,0,-4,.,
CC1Oc2cc3oc4c(O)c5c(cc4c(=O)c3c(O)c2C1(C)C)C=CC(C)(C)O5 (stereo unspecified),.,9,.,.,.,-6,.,
Cc1cc(C(=O)CSc2nc3ccccc3c(=O)n2C)c(C)n1Cc1ccc2c(c1)OCO2,-2,49,2,-65,42*,-6,6,
CC(C)NC(=O)NC(=O)COc1c(F)c(F)cc(F)c1F,8,-6,0,.,-1,-1,.,
COc1ccccc1Cn1c(=S)[nH]c2cc(C(=O)N3CCCC3)ccc2c1=O,0,-13,-2,.,3,1,.,
NC(=O)CN1C(=O)C2CCCCN2C(=O)c2ccccc21 (stereo unspecified),-1,-6,1,-1,-4,-1,.,
CC(Sc1ccc(Cl)cc1)C(=O)NCC1CCCO1 (stereo unspecified),4,6,2,3,-2,-1,.,
CCOc1ccc(CNC(=O)C2CCN(c3nnc(C)c4c(C)n(-c5ccc(C)cc5)nc34)CC2)cc1,-1,27,2,.,33*,-5,34*,RORg counter=>40
COc1ccc(NC(=O)CSc2nnc(C3CC3)n2-c2ccccc2)cc1,0,-6,-1,.,3,1,.,
O=Cc1ccc2ccc3cccnc3c2n1,-1,-2,-1,.,-1,-4,.,
Cn1cc(/C=C2\SC(=O)NC2=S)c2ccccc21,0,22,-9,11,27*,-6,17,
Cc1ccc(S(=O)(=O)N2CC(=O)Nc3ccccc32)c(C)c1NS(C)(=O)=O,1,0,-1,.,2,-1,.,
O=C(C1CCN(Cc2nc(Cc3cccc(F)c3)no2)CC1)N1CCOCC1,2,-5,0,-16,-1,-4,.,
O=C(Nc1ccc(C(F)(F)F)cc1)c1cc(-c2cccnc2)nc2ccc(Br)cc12,0,47,0,.,34*,-6,22*,
Cc1cc(N2CCOCC2)n2nc(C(F)(F)F)c(-c3ccccc3)c2n1,0,8,0,.,28*,.,-2,
SMILES,iPSC survival up,T cruzi repl,PG9 Ab binder,H9c2 TAG inh,NR1D1 modulator,beta cell repl,Rev-erbA confirm,others
CN(C)C(=O)/C(=C/c1ccc(-c2cccc([N+](=O)[O-])c2)o1)NC(=O)c1ccccc1,0,4,-1,.,4,0,.,
O=C(COc1ccccc1)N/N=C/c1cc2c(cc1[N+](=O)[O-])OCO2,0,-5,1,.,0,1,.,
CCOC(=O)c1c(-c2ccc(C)cc2)csc1NC(=O)c1cccc(N2C(=O)CCC2=O)c1,-1,1,-1,.,26*,-1,9,
CSc1ccccc1-c1nnc(-c2ccc(Cl)c(Cl)c2)o1,0,5,0,4,47*,-1,51*,RORg counter=>40
O=C(CCl)Nc1cc(-c2ccccc2)nn1-c1ccccc1,-2,13,0,-12,-5,-6,.,
CCc1ccccc1NC(=O)Nc1ccc(F)cc1,-1,-4,0,.,-1,-1,.,
CCOCCCNc1nc2c(-c3ccccc3)nnn2c2ccccc12,3,16,-1,23,26*,1,7,
O=C(c1ccccc1)c1nn(-c2ccc(Cl)cc2)cc1C(=O)c1cc2ccccc2oc1=O,-1,-9,-1,40,34*,-6,-8,
Cc1ccc(-c2nc3c(c(=O)c4ccccc4n3C)c(=O)n2-c2ccc(F)cc2)cc1,0,-14,-1,7,69*,-1,43*,RORg counter=2.7*
Cc1ccc(S(=O)(=O)c2nnn3c2nc(N2CCC(C(N)=O)CC2)c2ccccc23)cc1C,-1,3,-2,.,-3,-2,.,
Clc1cccc2sc(-c3nnc(-c4ccccc4)o3)c(Cl)c12,4,-7,1,11,38*,-3,31*,
Cc1ccccc1C(=O)N=c1ccn(-c2nc3ccccc3nc2NS(=O)(=O)c2ccccc2)cc1,2,-15,-1,.,-4,-1,.,
CCOC(=O)N1CCC(n2c(SCC(=O)c3ccccc3)nc3ccsc3c2=O)CC1,2,2,-2,.,37*,-3,55*,RORg counter=i
CCOC(=O)N1CCN(C(=O)C2CCN(S(=O)(=O)c3ccc(C)cc3)CC2)CC1,0,-14,-1,1,-3,0,.,
COc1ccc(NC(=O)c2sc3nc(N4CCCC4)c4c(c3c2N)CC(C)(C)OC4)c(OC)c1,0,22,1,.,53*,3,30*,RORg counter=i
COc1ccc(OC)c(-c2csc(NC(=O)c3ccc4c(c3)OCO4)n2)c1,-1,16,-2,-5,49*,-3,51*,RORg counter=i
Cc1ccc(OCC(=O)NC2CCCC2)c(C)c1,4,-4,-4,-7,-1,-3,.,
Cn1c(=O)c2c(nc(NCc3ccco3)n2Cc2ccccc2Cl)n(C)c1=O,2,-39,0,.,0,-6,.,
CCCCNc1nc2c(-c3ccccc3)nnn2c2ccccc12,0,4,0,14,50*,6,22*,
